Assay results reported in ChEMBL document CHEMBL1123882, “Potential antitumor agents. 51. Synthesis and antitumor activity of substituted phenazine-1-carboxamides” (J Med Chem, 1987).

Tests used:
L1210 [1] = experiment: Tested for comparative cytotoxicity as ratio of IC50 value, relative to 3-substituted derivative (1.00).; assay type: functional, Mus musculus
L1210 [2] = experiment: Tested for comparative cytotoxicity as ratio of IC50 value, relative to OMe derivative (1.00).; assay type: functional, Mus musculus
P388 [3] = experiment: (§1) Average increase in life span of treated animals over control groups of tumor-bearing untreated animals when given at optimal dose; NA means no significant activity (in vivo); assay type: functional, organism-based; details: Mus musculus
Procedure, shortened: (§2)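 Mice received drug ip as a solution in 0.1 mL 30% v/v EtOH/water at the optimal dose. For P388, 10^6 cells were inoculated ip and drug given on days 1, 5 and 9. For LL, 10^6 cells were inoculated iv and drug given on days 5, 9 and 13. ILS is the mean life-span increase over untreated tumor-bearing controls, significant above 20% (P388) or 40% (LL). Groups were of six. NA means no significant activity up to acutely toxic doses.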

P388 [4] = experiment: Optimal dose in mg/kg administered intraperitoneally on days 1,5 and 9 required to inhibit the growth of P388 leukemia cells was determined (in vivo); assay type: functional, Mus musculus
Procedure, shortened: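 Mice were inoculated ip with 10^6 P388 cells. Drug was given ip as a solution in 0.1 mL 30% v/v EtOH/water on days 1, 5 and 9. The optimal dose (mg/kg per day) is the one giving maximal increase in life span; survivors were scored at 50 days, in groups of six.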

L1210 [5] = experiment: Nanomolar concentration required to reduce the growth of L1210 cells in culture to 50% of control values after 70 h (in vitro); assay type: functional, cell-based; details: Mus musculus, L1210, 70 h
Procedure, shortened: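 L1210 cells were grown in culture with drug for 70 h. IC50 is the drug concentration (nM) reducing growth to 50% of control values.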

[6] = Lipophilicity (HPLC); assay type: physicochemical
[7] = test system: Lewis lung carcinoma cell line; experiment: Optimal dose required after intraperitoneal administration on days 5,9 and 13 to inhibit the growth of lewis lung carcinoma (LL) cells was determined (in vivo); assay type: functional, Mus musculus
Procedure, shortened: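 Mice were inoculated iv with 10^6 Lewis lung cells. Drug was given ip in 0.1 mL 30% v/v EtOH/water on days 5, 9 and 13. The optimal dose (mg/kg per day) is the one giving maximal increase in life span; survivors were scored at 60 days, in groups of six.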

P388 [8] = experiment: (§3) Average increase in life span of treated animals over control groups of tumor-bearing untreated animals when given at optimal dose (in vivo); assay type: functional, Mus musculus
Procedure, shortened: (§4)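 Mice inoculated ip with 10^6 P388 cells (drug ip on days 1, 5, 9) or iv with 10^6 Lewis lung cells (drug ip on days 5, 9, 13). Drug given as a solution in 0.1 mL 30% v/v EtOH/water, in mg/kg per day. Value is the average life-span increase versus untreated tumor-bearing controls at the optimal dose. Significance thresholds: ILS >20% (P388), >40% (LL). Groups of six.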

[9] = test system: Lewis lung carcinoma cell line; experiment: as §3; assay type: functional, Mus musculus; procedure, shortened: as §4
[10] = test system: Lewis lung carcinoma cell line; experiment: as §1; assay type: functional, organism-based; details: Mus musculus; procedure, shortened: as §2
P388 [11] = experiment: Average increase in life span of treated animals over control groups of tumor-bearing untreated animals when given at optimal dose of 150 mg/kg/day;NA means no significant activity (in vivo); assay type: functional, organism-based; details: Mus musculus; procedure, shortened: as §2
[12] = test system: Lewis lung carcinoma cell line; experiment: Average increase in life span of treated animals over control groups of tumor-bearing untreated animals when given at optimal dose of 25 mg/kg/day; NA means no significant activity (in vivo); assay type: functional, organism-based; details: Mus musculus, in the assay text read “225 mg/kg/day” for “25 mg/kg/day”; procedure, shortened: as §2
[13] = test system: Lewis lung carcinoma cell line; experiment: Average increase in life span of treated animals over control groups of tumor-bearing untreated animals when given at optimal dose;NA means no significant effect (in vivo); assay type: functional, organism-based; details: Mus musculus; procedure, shortened: as §2

Row | SMILES | Ratio (L1210 [1]) | Ratio (L1210 [2]) | OD (P388 [4]) [mg/kg/day] | IC50 (L1210 [5]) [nM] | Rm [6] | OD [7] [mg/kg/day] | ILS max (P388 [8]) | other results
1 | Cc1ccc(C(N)=O)c2nc3ccccc3nc12 | 1 | 0.7 | – | – | – | – | – | –
2 | Cc1cc(C(N)=O)c2nc3ccccc3nc2c1 | 1 | 0.5 | – | – | – | – | – | –
3 | CN(C)CCNC(=O)c1c(Cl)ccc2nc3ccccc3nc12 | – | – | 100 | 14900 | -0.27 | – | – | ILSmax (P388 [3]): Not significant
4 | COc1ccc2nc3ccccc3nc2c1C(=O)NCCN(C)C | – | – | 225 | 1620 | -0.5 | 225 | 33 | ILS max [9]: 43
5 | CN(C)CCNC(=O)c1cccc2nc3ccc4ccccc4c3nc12 | – | – | 30 | 33 | -0.05 | 45 | 98 | ILS max [9]: 56
6 | CN(C)CCNC(=O)c1cc(Cl)cc2nc3ccccc3nc12 | – | – | 150 | 160 | -0.06 | 150 | 106 | ILS max [9]: 63
7 | CN(C)CCNC(=O)c1cccc2nc3ccccc3nc12 | – | – | 150 | 1400 | -0.29 | 150 | 88 | ILS max [9]: 57
8 | COc1cccc2nc3c(C(N)=O)cccc3nc12 | 6 | 1 | – | – | – | – | – | –
9 | Cc1ccc2nc3c(C(=O)NCCN(C)C)cccc3nc2c1 | – | – | 150 | 1500 | -0.18 | 100 | 29 | ILS max [10]: Not significant
10 | Cc1ccc2nc3cccc(C(N)=O)c3nc2c1 | 1.5 | 0.9 | – | – | – | – | – | –
11 | CN(C)CCNC(=O)c1cc2ccccc2c2nc3ccccc3nc12 | – | – | 65 | 170 | 0.11 | 65 | 84 | ILS max [10]: Not significant
12 | Cc1cccc2nc3cccc(C(N)=O)c3nc12 | 0.1 | 0.9 | – | – | – | – | – | –
13 | COc1ccc2nc3c(C(N)=O)cccc3nc2c1 | 5 | 1 | – | – | – | – | – | –
14 | O=C(NCCNCCO)c1cccc2nc3ccccc3nc12 | – | – | 65 | 2000 | -0.32 | 65 | – | ILS max (P388 [3]): Not significant; ILS max [10]: Not significant
15 | COc1ccc2nc3cccc(C(N)=O)c3nc2c1 | 1.4 | 1 | – | – | – | – | – | –
16 | CN(C)CCNC(=O)c1cccc2nc3cccc(Cl)c3nc12 | – | – | 30 | 11 | -0.37 | 45 | 61 | ILS max [9]: 124
17 | COc1cccc2nc3c(C(=O)NCCN(C)C)cccc3nc12 | – | – | 150 | 5000 | -0.44 | – | – | ILSmax (P388 [3]): Not significant
18 | Cc1ccc2nc3cccc(C(=O)NCCN(C)C)c3nc2c1 | – | – | 150 | 630 | -0.2 | 225 | 60 | ILS max [9]: 81
19 | COc1ccc(C(=O)NCCN(C)C)c2nc3ccccc3nc12 | – | – | 225 | 550 | -0.41 | – | – | ILSmax (P388 [3]): Not significant
20 | COc1cccc2nc3cccc(C(=O)NCCN(C)C)c3nc12 | – | – | 100 | 48 | -0.42 | 100 | 106 | ILS max [9]: 128
21 | CCN(CC)CCNC(=O)c1cccc2nc3ccccc3nc12 | – | – | 225 | 2100 | 0.09 | 150 | 43 | ILS max [10]: Not significant
22 | Cc1cccc2nc3cccc(C(=O)NCCN(C)C)c3nc12 | – | – | 65 | 42 | -0.23 | 65 | 45 | ILS max [9]: 62

Row | SMILES | Ratio (L1210 [1]) | Ratio (L1210 [2]) | OD (P388 [4]) [mg/kg/day] | IC50 (L1210 [5]) [nM] | Rm [6] | OD [7] [mg/kg/day] | ILS max (P388 [8]) | other results
23 | NC(=O)c1cc(Cl)cc2nc3ccccc3nc12 | 1 | 0.4 | – | – | – | – | – | –
24 | Cc1cccc2nc3c(C(=O)NCCN(C)C)cccc3nc12 | – | – | 150 | 820 | -0.01 | 150 | 58 | ILS max [10]: Not significant
25 | NC(=O)c1cccc2nc3cc(Cl)ccc3nc12 | 7.1 | 0.3 | – | – | – | – | – | –
26 | CN(C)CCNC(=O)c1cccc2nc3cc(Cl)ccc3nc12 | – | – | 65 | 1140 | -0.13 | 65 | 20 | ILSmax [10]: Not significant
27 | COc1ccc2nc3c(C(=O)NCCN(C)C)cccc3nc2c1 | – | – | 100 | 4100 | -0.27 | 150 | – | ILSmax (P388 [3]): Not significant; ILSmax [10]: Not significant
28 | Cc1cc(C(=O)NCCN(C)C)c2nc3ccccc3nc2c1 | – | – | 225 | 410 | -0.15 | 225 | 91 | ILS max [9]: 158
29 | COc1ccc(C(N)=O)c2nc3ccccc3nc12 | 0.6 | 1 | – | – | – | – | – | –
30 | Cc1ccc2nc3c(C(N)=O)cccc3nc2c1 | 3.7 | 0.4 | – | – | – | – | – | –
31 | CN(C)CCNC(=O)c1cccc2nc3ccc(Cl)cc3nc12 | – | – | 100 | 670 | -0.2 | 100 | 64 | ILS max [9]: 64
32 | COc1cc(C(=O)NCCN(C)C)c2nc3ccccc3nc2c1 | – | – | 100 | 830 | -0.25 | 150 | 22 | ILS max [10]: Not significant
33 | COc1cccc2nc3cccc(C(N)=O)c3nc12 | 0.05 | 1 | – | – | – | – | – | –
34 | COc1cc(C(N)=O)c2nc3ccccc3nc2c1 | 1 | 1 | – | – | – | – | – | –
35 | Cc1cccc2nc3c(C(N)=O)cccc3nc12 | 2 | 0.6 | – | – | – | – | – | –
36 | NC(=O)c1cccc2nc3c(Cl)cccc3nc12 | 5 | 0.6 | – | – | – | – | – | –
37 | NC(=O)c1cccc2nc3cccc(Cl)c3nc12 | 0.07 | 0.2 | – | – | – | – | – | –
38 | O=C(NCCN1CCOCC1)c1cccc2nc3ccccc3nc12 | – | – | 225 | 11000 | -0.21 | 225 | – | ILSmax (P388 [3]): Not significant; ILSmax [10]: Not significant
39 | CN(C)CCNC(=O)c1cccc2nc3c(Cl)cccc3nc12 | – | – | 150 | 780 | -0.18 | 150 | 56 | ILS max [9]: 49
40 | COc1ccc2nc3cccc(C(=O)NCCN(C)C)c3nc2c1 | – | – | 100 | 1050 | -0.33 | 150 | 39 | ILS max [10]: Not significant
41 | CN(C)CCCNC(=O)c1cccc2nc3ccccc3nc12 | – | – | 150 | 1500 | -0.21 | 225 | – | ILSmax (P388 [11]): Not significant; ILSmax [12]: Not significant
42 | Cc1ccc(C(=O)NCCN(C)C)c2nc3ccccc3nc12 | – | – | 100 | 400 | 0.08 | 150 | 28 | ILS max [13]: Not significant
43 | NC(=O)c1cccc2nc3ccc(Cl)cc3nc12 | 4.2 | 0.6 | – | – | – | – | – | –
44 | CN(C)CCNC(=O)c1cccc2nc3c(ccc4ccccc43)nc12 | – | – | 45 | 310 | -0.32 | 45 | 29 | ILS max [10]: Not significant
